Measurements as given in ChEMBL document CHEMBL4257474, “Antiproliferative activity of novel isatinyl/indanyl nitrones (INs) as potential spin trapping agents of free radical intermediates” (Medchemcomm, 2018).
Activity calls are given as the source filed them. No cut-off for these calls is given here.

What was measured:
[1] = Antioxidant activity assessed as DPPH free radical scavenging after 10 mins by UV-vis spectrophotometric analysis; format: functional
In short: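 DPPH and test compound mixed in ethanol at five concentrations, 1.15 × 10^-6 to 9.10 × 10^-6 mol L^-1. After 10 min in the dark, absorbance at 517 nm was read against ethanol blank. RSA% = [(A0 − Ai)/A0] × 100. EC50 (concentration giving 50% radical inhibition) was derived from the RSA% values. BHT was the reference over the same range. Triplicate.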

[2] = Antioxidant activity assessed as DPPH free radical scavenging at 2.45 x 10^-6mol/L after 10 mins by UV-vis spectrophotometric analysis relative to control; format: functional
In short: (§1)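 Ethanolic DPPH was added to the compound in ethanol at the stated concentration, within a five-level series of 1.15 × 10^-6 to 9.10 × 10^-6 mol L^-1. After 10 min in the dark, absorbance was read at 517 nm against absolute ethanol. Scavenging was expressed as RSA% = [(A0 − Ai)/A0] × 100, with A0 the absorbance without compound. BHT served as reference. Triplicate.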

[3] = Antioxidant activity assessed as DPPH free radical scavenging at 4 x 10^-6mol/L after 10 mins by UV-vis spectrophotometric analysis relative to control; format: functional; in short: as §1
[4] = Antioxidant activity assessed as DPPH free radical scavenging at 6.25 x 10^-6mol/L after 10 mins by UV-vis spectrophotometric analysis relative to control; format: functional; in short: as §1
[5] = Antioxidant activity assessed as DPPH free radical scavenging at 9.10 x 10^-6mol/L after 10 mins by UV-vis spectrophotometric analysis relative to control; format: functional; in short: as §1
[6] = system: HOS-TE85; assay: Antiproliferative activity against human HOSTE85 cells after 3 days by MTT assay; format: functional, cell-based; details: HOS-TE85, 72 h
In short: (§2)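 Osteosarcoma cells were seeded at 4000 per well 6 h before treatment in medium with 10% FBS, penicillin/streptomycin and 2 mM glutamine, at 37 °C and 5% CO2. Compounds came from 40 mM DMSO stocks and were tested at 3–200 µM for 3 days. MTT was added for 2 h and formazan dissolved in 50% DMF/20% SDS pH 4.7 for 16 h. A570 was read versus untreated control; IC50 calculated. Three independent experiments in triplicate.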

[7] = system: MG-63; assay: Antiproliferative activity against human MG63 cells after 3 days by MTT assay; format: functional, cell-based; details: MG-63, 72 h; in short: as §2
[8] = system: K562; assay: Antiproliferative activity against human K562 cells after 3 days by MTT assay; format: functional, cell-based
In short: (§3)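 K562 leukemia cells were seeded at 20000 cells per mL in medium with 10% FBS, penicillin/streptomycin and 2 mM glutamine, at 37 °C and 5% CO2. Compounds were diluted from 40 mM DMSO stocks and applied at 3–200 µM for 3 days. MTT was added for 2 h, then lysis in 50% DMF/20% SDS pH 4.7 for 16 h, and A570 read. Proliferation was expressed as % of untreated cells; IC50 calculated. Three independent experiments in triplicate.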

[9] = system: MG-63; assay: Antiproliferative activity against human MG63 cells at 3 to 200 uM after 3 days by MTT assay; format: functional, cell-based; in short: as §2
[10] = system: K562; assay: Antiproliferative activity against human K562 cells at 3 to 200 uM after 3 days by MTT assay; format: functional, cell-based; in short: as §3
[11] = system: HOS-TE85; assay: Antiproliferative activity against human HOSTE85 cells at 3 to 200 uM after 3 days by MTT assay; format: functional, cell-based; in short: as §2
[12] = Antioxidant activity assessed as DPPH free radical scavenging at 1.15 x 10^-6mol/L after 10 mins by UV-vis spectrophotometric analysis relative to control; format: functional; in short: as §1

Structure (SMILES) | EC50 [1] [µM] | Activity [2] [%] | Activity [3] [%] | Activity [4] [%] | Activity [5] [%] | IC50 [6] [µM] | IC50 [7] [µM] | Activity [8] | Activity [9] | Activity [10] | Activity [11] | Activity [12] [%] | IC50 ([8]; K562, 72 h) [µM]
Cc1cc(C(C)(C)C)c(O)c(C(C)(C)C)c1 [BUTYLATED HYDROXYTOLUENE] | 3.8 | 4.6 | 11.7 | 23 | 27 | – | – | – | – | – | – | – | –
O=C1Nc2ccc([N+](=O)[O-])cc2/C1=[N+](\[O-])Cc1ccccc1 | 1 | – | 60 | 67 | 80 | 32 | 77 | inactive | – | – | – | – | –
C/[N+]([O-])=C1\CCc2ccccc21 | 1.3 | – | 1.1 | 60 | 78 | – | – | inactive | inactive | inactive | inactive | – | –
C/[N+]([O-])=C1\C(=O)Nc2ccc([N+](=O)[O-])cc21 | 1.2 | – | 1.1 | 72 | 79 | 32 | – | inactive | – | – | – | – | –
[O-]/[N+](Cc1ccccc1)=C1/CCc2ccccc21 | 1.2 | 1.2 | 1.3 | 70 | 79 | – | – | inactive | inactive | inactive | inactive | 1.1 | –
C/[N+]([O-])=C1\CCc2cc(F)ccc21 | 1.8 | – | 1.1 | 1.2 | 79 | – | – | inactive | inactive | inactive | inactive | – | –
O=C1Nc2ccccc2/C1=[N+](\[O-])Cc1ccccc1 | 1.8 | 1.1 | 1.2 | 1.2 | 78 | 32 | 77 | inactive | – | – | – | 1.1 | –
CN1C(=O)/C(=[N+](/[O-])Cc2ccccc2)c2ccccc21 | 0.6 | 60 | 68 | 70 | 79 | – | 77 | – | – | – | – | 1.2 | 78
O=C1Nc2ccccc2/C1=[N+](\[O-])c1ccccc1 | 1.3 | 1.2 | 1.2 | 69 | 80 | – | – | inactive | inactive | inactive | inactive | 1.1 | –
